Assay results from different studies.
Compare with care: the assays were run in different laboratories.
Target: Serine/threonine-protein kinase LATS2 (LATS2, Homo sapiens, UniProt Q9NRM7)
Residues used in one study (Q9NRM7 1-1088): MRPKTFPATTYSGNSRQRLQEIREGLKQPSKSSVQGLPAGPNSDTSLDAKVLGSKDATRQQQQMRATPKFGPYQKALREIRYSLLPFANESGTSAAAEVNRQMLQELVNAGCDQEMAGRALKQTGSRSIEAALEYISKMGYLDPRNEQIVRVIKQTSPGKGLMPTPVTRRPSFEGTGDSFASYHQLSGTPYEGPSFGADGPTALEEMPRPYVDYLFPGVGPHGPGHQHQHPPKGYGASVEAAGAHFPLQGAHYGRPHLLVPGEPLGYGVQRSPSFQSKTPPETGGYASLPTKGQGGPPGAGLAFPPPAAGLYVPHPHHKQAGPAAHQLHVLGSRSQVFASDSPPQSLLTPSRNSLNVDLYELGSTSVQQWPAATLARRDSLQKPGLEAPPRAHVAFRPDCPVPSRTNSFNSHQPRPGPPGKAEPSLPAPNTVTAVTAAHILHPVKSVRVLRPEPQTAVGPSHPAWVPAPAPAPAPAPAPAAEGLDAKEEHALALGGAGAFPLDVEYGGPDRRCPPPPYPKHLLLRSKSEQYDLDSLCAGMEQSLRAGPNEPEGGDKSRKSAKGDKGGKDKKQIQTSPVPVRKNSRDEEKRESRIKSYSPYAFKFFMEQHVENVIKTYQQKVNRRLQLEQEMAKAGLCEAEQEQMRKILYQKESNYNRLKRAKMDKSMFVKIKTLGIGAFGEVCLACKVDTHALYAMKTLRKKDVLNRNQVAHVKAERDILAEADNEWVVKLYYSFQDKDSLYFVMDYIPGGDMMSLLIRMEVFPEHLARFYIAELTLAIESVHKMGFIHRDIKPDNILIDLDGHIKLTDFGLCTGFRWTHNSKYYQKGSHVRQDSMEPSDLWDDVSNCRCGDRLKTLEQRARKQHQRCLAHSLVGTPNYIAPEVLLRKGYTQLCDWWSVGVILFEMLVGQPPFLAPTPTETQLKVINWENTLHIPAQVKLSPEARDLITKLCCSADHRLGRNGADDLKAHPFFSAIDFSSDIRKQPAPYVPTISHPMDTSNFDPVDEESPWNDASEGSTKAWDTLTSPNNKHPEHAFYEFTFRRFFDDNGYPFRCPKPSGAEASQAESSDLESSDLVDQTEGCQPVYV

`COc1cc(-c2cc(-c3ccc(N4CCNCC4)cc3)cnc2C)cc(OC)c1OC` gave an inhibition of 2% (enzyme activity; inhibitor; 1 µM).
`O=C(NCc1ncc(C(F)(F)F)cc1Cl)c1ccc2c(c1)C1(CCS(=O)(=O)CC1)[C@H](C1CC1)N2S(=O)(=O)c1ccc(F)cc1` gave a remaining binding of 100% (cell-free assay; competition with immobilised ligand; 1 µM).
`Cc1ccc(C(=O)Nc2ccc(CN3CCN(C)CC3)c(C(F)(F)F)c2)cc1C#Cc1cnc2cccnn12` gave a remaining activity of 95% (enzyme activity; inhibitor; 23.5 nM).
With `COc1ccc2c(c1)O[C@H](c1ccc(OC)c(OC)c1)C[C@@H]2NC(=O)C1(c2ccc3c(c2)OC(F)(F)O3)CC1` the remaining binding was 89% (cell-free assay; competition with immobilised ligand; 1 µM).
`CC(C)(O)[C@H]1CC[C@H](Nc2ccc3ncc(-c4cccc(C(F)(F)F)c4)n3n2)CC1` has a remaining activity of 61.4% (enzyme activity; inhibitor; 1 µM).
`Cn1cncc1C1=CN(c2ncnc3[nH]cnc23)CCS1` has an inhibition of 34.2% (enzyme activity; inhibitor; radiometric; 50 nM).
The remaining activity of `O=C(Nc1cnn(-c2csc(C(=O)NC3COC3)c2)c1)Nc1c(F)cccc1Cl` is reported as 104% (enzyme activity; inhibitor; 5 µM).
`CCN1CCN(Cc2ccc(NC(=O)c3ccc(C)c(/C=C/c4cnc5[nH]ccc5c4OC)c3)cc2C(F)(F)F)CC1` gave an inhibition of -21.8% (target engagement in cells; inhibitor; chemoproteomics; A-375; 5 µM).
With `Cc1cnn2ncc(-c3ccnc(N(C)C)n3)c2c1` the remaining binding was 84% (binding; 1 µM).
For `Nc1ncnc2occ(-c3ccc(NC(=O)Nc4cc(C(F)(F)F)ccc4F)cc3)c12`, the remaining signal was 3.7% (cell-free assay; inhibitor; 20 µM).
The inhibition of `Cn1cnc(Br)c1C1=CN(c2ncnc3[nH]cnc23)CCS1` is reported as 29.1% (enzyme activity; inhibitor; radiometric; 50 nM).
The remaining activity of `O=C(Nc1cnn(-c2csc(C(=O)NC3COC3)c2)c1)Nc1ccccc1Cl` is reported as 96% (enzyme activity; inhibitor; 5 µM).
